Assay results published in ChEMBL document CHEMBL1140235, “Novel 4-(4-aryl)cyclohexyl-1-(2-pyridyl)piperazines as Delta(8)-Delta(7) sterol isomerase (emopamil binding protein) selective ligands with antiproliferative activity” (J Med Chem, 2008).

Columns and labels:
[1] = Displacement of [3H]-DTG from sigma 2-type opioid receptor in rat liver membrane in presence of (+)-pentazocine; type: cell membranes
In short: (§1)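 Radioligand displacement run by previously published methods, EBP per Moebius and σ1/σ2 per Matsumoto. Tissues from male Dunkin guinea pigs and Wistar Hannover rats (250–300 g). IC50 from six to nine drug concentrations in two or three experiments, samples in duplicate.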

[2] = target: T1, 3-beta-hydroxysteroid-Delta(8),Delta(7)-isomerase (Cavia porcellus, UniProt Q60490); experiment: Displacement of [3H](-)-(S)-emopamil from EBP in guinea pig liver membrane; type: cell membranes; in short: as §1
T1 sequence (Q60490 whole entry): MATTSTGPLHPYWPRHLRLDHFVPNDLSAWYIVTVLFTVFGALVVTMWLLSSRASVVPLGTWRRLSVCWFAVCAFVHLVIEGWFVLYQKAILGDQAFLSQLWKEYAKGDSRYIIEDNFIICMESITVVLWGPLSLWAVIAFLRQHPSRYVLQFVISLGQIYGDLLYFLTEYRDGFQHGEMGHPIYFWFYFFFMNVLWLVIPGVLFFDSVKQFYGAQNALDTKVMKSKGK

[3] = system: PC-3; experiment: Cytotoxicity against human PC3 cells assessed as LDH release at 100 uM after 24 hrs relative to untreated control; type: functional
In short: (§2)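 PC-3 cells exposed to test compound for 24 h at 37 °C, 5% CO2. LDH release into the medium was measured fluorimetrically (ex 560/em 590 nm) after 10 min with substrate mix at room temperature, then stop solution. Total LDH taken from lysed untreated wells. % cytotoxicity = 100 × (treated medium LDH − background)/(total LDH − background).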

[4] = system: PC-3; experiment: Antiproliferative activity against human PC3 cells expressing EBP at 100 uM after 48 hrs by MTT assay; type: functional; conditions: PC-3, 48 h
In short: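 PC-3 human prostate cancer cells grown in RPMI 1640 with 10% FBS, 2 mM glutamine and penicillin/streptomycin at 37 °C under 5% CO₂. Seeded at 10 000 cells/well, then dosed the next day with solvent (ethanol, DMSO) controls. Incubated 48 h. MTT 0.5 mg/mL added for 3 h at 37 °C, formazan dissolved in DMSO, absorbance read at 570 and 630 nm. Percent inhibition at 100 µM, n ≥ 2 separate experiments.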

[5] = system: PC-3; experiment: Antiproliferative activity against human PC3 cells expressing EBP after 48 hrs by MTT assay; type: functional, cell-based
In short: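 MTT read-out at 48 h in PC-3 cells grown in RPMI 1640 with 10% FBS, 2 mM glutamine, penicillin/streptomycin, 37 °C, 5% CO2. 10 000 cells/well seeded day 1, drugs added day 2 over 1–100 µM (150 or 300 µM for some references). Solvent controls included. MTT 0.5 mg/mL for 3 h, formazan dissolved in DMSO, absorbance at 570 and 630 nm.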

[6] = target: T2, 5-hydroxytryptamine receptor 1A (Rattus norvegicus, UniProt P19327); experiment: Displacement of [3H]8OH-DPAT from 5HT1A receptor in rat hippocampal membrane; type: cell membranes, Hippocampus
T2 sequence (P19327 whole entry): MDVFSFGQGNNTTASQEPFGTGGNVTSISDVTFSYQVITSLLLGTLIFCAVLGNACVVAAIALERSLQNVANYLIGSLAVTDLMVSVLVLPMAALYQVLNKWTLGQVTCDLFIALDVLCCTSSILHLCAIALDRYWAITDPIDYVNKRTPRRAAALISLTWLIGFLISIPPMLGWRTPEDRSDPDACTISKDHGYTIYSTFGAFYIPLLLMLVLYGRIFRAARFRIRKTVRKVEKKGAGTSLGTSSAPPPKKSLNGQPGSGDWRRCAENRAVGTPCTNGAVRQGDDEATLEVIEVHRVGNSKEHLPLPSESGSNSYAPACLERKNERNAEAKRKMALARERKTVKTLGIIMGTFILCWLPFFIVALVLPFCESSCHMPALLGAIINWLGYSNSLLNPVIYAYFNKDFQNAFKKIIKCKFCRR

[7] = target: D(2) dopamine receptor (Rattus norvegicus, UniProt P61169); experiment: Displacement of [3H]spiroperidol from dopamine D2 receptor in rat striatal membrane; type: cell membranes, Striatum
[8] = target: T3, Adrenergic receptor alpha-1 (Rattus norvegicus, UniProt P15823+P23944+P43140); experiment: Displacement of [3H]prazosin from adrenergic alpha1 receptor in rat cortical membrane; type: cell membranes
T3 sequence (P15823 whole entry): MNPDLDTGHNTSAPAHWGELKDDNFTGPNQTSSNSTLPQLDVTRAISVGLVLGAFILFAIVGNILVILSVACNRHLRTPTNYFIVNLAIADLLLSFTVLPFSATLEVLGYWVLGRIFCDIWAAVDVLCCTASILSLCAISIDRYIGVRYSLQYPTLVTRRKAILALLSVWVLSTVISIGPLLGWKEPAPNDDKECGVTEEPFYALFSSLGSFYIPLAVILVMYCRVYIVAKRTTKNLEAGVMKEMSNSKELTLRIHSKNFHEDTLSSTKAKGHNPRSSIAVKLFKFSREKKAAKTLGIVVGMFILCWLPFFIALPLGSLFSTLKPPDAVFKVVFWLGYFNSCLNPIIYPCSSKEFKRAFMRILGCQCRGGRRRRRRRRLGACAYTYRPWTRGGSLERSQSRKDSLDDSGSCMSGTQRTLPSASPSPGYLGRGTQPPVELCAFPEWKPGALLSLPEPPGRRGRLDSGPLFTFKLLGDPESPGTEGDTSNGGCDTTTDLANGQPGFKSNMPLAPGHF
T3 sequence (P23944 whole entry): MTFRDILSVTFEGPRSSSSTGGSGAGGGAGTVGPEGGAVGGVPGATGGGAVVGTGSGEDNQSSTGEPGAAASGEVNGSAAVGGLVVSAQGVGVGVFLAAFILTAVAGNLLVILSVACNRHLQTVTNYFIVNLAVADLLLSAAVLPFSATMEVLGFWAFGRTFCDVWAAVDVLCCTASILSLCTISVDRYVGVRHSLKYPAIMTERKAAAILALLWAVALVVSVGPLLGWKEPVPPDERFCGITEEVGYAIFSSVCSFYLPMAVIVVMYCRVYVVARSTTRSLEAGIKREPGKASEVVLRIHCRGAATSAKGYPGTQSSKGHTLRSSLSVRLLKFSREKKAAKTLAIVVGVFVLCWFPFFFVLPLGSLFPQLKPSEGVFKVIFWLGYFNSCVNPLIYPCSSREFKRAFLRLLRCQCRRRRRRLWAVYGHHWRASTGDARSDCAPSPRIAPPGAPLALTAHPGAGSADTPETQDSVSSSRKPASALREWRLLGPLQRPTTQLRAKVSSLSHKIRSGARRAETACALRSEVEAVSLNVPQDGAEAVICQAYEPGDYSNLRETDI
T3 sequence (P43140 whole entry): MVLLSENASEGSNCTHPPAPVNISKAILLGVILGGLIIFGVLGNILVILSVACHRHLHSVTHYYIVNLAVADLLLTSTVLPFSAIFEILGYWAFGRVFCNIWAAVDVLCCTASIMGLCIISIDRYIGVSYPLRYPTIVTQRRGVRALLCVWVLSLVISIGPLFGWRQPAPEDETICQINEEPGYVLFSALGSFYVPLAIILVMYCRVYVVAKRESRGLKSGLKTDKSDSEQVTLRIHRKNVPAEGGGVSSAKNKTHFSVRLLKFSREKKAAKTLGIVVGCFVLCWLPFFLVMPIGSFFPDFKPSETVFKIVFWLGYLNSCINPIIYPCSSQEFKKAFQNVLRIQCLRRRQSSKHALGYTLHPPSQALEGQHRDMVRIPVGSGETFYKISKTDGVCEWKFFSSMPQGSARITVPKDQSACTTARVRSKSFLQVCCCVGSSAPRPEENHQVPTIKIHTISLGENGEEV

[9] = Selectivity ratio of Ki for sigma 2 receptor in rat liver membrane to Ki for EBP in guinea pig liver membrane; type: cell membranes
[10] = organism: Cavia porcellus; experiment: Selectivity ratio of Ki for sigma 1 receptor in guinea pig brain membrane without cerebellum to Ki for EBP in guinea pig liver membrane; type: cell membranes
[11] = target: Sigma non-opioid intracellular receptor 1 (Cavia porcellus, UniProt Q60492); experiment: Displacement of [3H](+)-pentazocine from sigma 1 receptor in guinea pig brain membrane without cerebellum; type: cell membranes; in short: as §1
[12] = system: PC-3; experiment: Cytotoxicity against human PC3 cells assessed as LDH release after 24 hrs; type: functional, cell-based; conditions: PC-3, 24 h; in short: as §2

D(2) dopamine receptor, sequence (P61169 whole entry): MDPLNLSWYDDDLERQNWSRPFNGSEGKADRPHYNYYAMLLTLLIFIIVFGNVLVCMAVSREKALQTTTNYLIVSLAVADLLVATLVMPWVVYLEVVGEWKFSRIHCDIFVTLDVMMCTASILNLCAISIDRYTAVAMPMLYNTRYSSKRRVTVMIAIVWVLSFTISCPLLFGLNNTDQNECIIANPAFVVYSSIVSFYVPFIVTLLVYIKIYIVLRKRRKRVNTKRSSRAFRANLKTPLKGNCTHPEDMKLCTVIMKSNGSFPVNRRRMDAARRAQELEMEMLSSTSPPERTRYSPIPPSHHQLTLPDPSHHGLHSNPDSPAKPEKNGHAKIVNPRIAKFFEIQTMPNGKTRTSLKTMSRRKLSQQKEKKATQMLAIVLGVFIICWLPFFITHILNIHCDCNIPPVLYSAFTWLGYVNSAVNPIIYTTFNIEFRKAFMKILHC
Sigma non-opioid intracellular receptor 1, sequence (Q60492 whole entry): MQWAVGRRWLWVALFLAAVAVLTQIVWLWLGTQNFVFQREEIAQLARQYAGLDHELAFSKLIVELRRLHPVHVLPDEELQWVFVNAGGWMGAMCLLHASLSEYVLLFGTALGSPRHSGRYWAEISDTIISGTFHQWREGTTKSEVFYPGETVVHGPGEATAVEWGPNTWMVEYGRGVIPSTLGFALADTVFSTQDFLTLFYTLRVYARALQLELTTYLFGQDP

| Structure (SMILES) | Ki [1] [µM] | Ki [2] [µM] | Activity [3] [%] | inhibition at 100 µM [4] [%] | EC50 [5] [µM] | Ki [6] [µM] | Ki [7] [µM] | Ki [8] [µM] | Ratio Ki [9] | Ratio Ki [10] | Ki [11] [µM] | EC50 [12] [µM] |
| --- | --- | --- | --- | --- | --- | --- | --- | --- | --- | --- | --- | --- |
| Cc1ccccc1NC(=N)Nc1ccccc1C | 0.0311 | 7.66 | <10 | 27 |  |  |  |  |  |  |  |  |
| COc1ccccc1[C@H]1CC[C@@H](N2CCN(c3ccccn3)CC2)CC1 | 0.242 | 0.00815 | <10 |  | 19.3 | 0.48 | 2.12 | 0.712 | 30 | 45 | 0.369 |  |
| COc1ccc([C@H]2CC[C@@H](N3CCN(c4ccccn4)CC3)CC2)cc1 | 0.0638 | 0.0328 | <10 |  |  | 0.094 | 0.787 | 0.786 |  | 4 | 0.194 |  |
| COc1cccc([C@H]2CC[C@@H](N3CCN(c4cccc5ccccc45)CC3)CC2)c1 |  | 0.0167 | <10 |  |  | 0.074 | 1.31 | 5.54 |  |  | 0.24 |  |
| CC(C(O)c1ccc(O)cc1)N1CCC(Cc2ccccc2)CC1 (racemic) [IFENPRODIL] | 0.0023 | 0.0164 | <10 |  | 25.8 |  |  |  |  |  |  |  |
| COc1cccc([C@H]2CC[C@H](N3CCN(c4ccccn4)CC3)CC2)c1 | 0.0219 | 0.0162 | <10 |  | 23 |  |  |  | 2 |  | 0.0248 |  |
| Cc1ccccc1[C@H]1CC[C@@H](N2CCN(c3ccccn3)CC2)CC1 | 0.071 | 0.005 | <10 |  | 38 |  |  |  | 14 | 200 | 1 |  |
| COc1cccc([C@H]2CC[C@@H](N3CCN(c4ccccc4)CC3)CC2)c1 |  | 1.71 | <10 |  |  | 0.183 | 2.38 | 2.25 |  |  |  |  |
| CCCN(CCC)CCc1ccc(OC)c(OCCc2ccccc2)c1 | 0.212 |  | <10 |  | 47 |  |  |  |  |  |  |  |
| COc1cccc(OC)c1[C@H]1CC[C@@H](N2CCN(c3ccccn3)CC2)CC1 | 0.687 | 0.00495 | <10 |  | 12.9 |  |  |  | 138 | > 1210 | > 6 |  |
| COc1cccc([C@H]2CC[C@@H](NCCOc3ccccn3)CC2)c1 |  | 0.0235 | <10 |  |  | 0.373 | 0.783 | > 0.85 |  |  | 0.00771 |  |
| c1ccc(CCN2CCCCC2)cc1 | 0.194 | 0.595 | <10 | 30 |  |  |  |  | 0.3 | 0.5 | 0.309 |  |
| COc1cccc([C@H]2CC[C@@H](N3CCN(c4ccccn4)CC3)CC2)c1 | 0.0361 | 0.0454 | <10 |  |  | 0.815 | > 0.85 | 0.783 |  |  | 0.178 |  |
| COc1cccc2c1CCCC2CCCN1CCN(C2CCCCC2)CC1 (stereo not given) | 0.00034 | 0.00838 |  |  | 37.7 |  |  |  |  |  |  | 64.2 |
| CC(C)=CCN1CC[C@]2(C)c3cc(O)ccc3C[C@H]1[C@H]2C [(+)-PENTAZOCINE] | 1.86 | > 0.01 | <10 |  | 86.9 |  |  |  |  |  |  |  |
| Fc1cccc(F)c1[C@H]1CC[C@@H](N2CCN(c3ccccn3)CC2)CC1 | 0.44 | 0.14 | <10 |  | 37.3 |  |  |  | 3 | 37 | 5.17 |  |
